Shown are actives, neighbours in structure and some others; about 29% of the full set was active somewhere.
tolC growth inh – growth inhibitors of E. coli tolC mutant, primary screen, strain BW25113 ΔtolC::kan, 384-well; growth inhibition, % at 10 µM (by protocol); OD615; 2.2% of 65,000 active; AID 573, 2007;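 active = growth inhibition at or above a cutoff equal to the mean over every tested compound plus 3 SD, cut at about 60% in these data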;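 also: growth measured after 20 h incubation at 37 °C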
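signal = optical density read at 615 nm | test system = E. coli ΔtolC::kan strain BW25113 | timing = 20 h compound exposure of bacteria at 37 °C | buffer or medium = LB medium plus 50 µg/mL kanamycin | compound dosing = 10 µM final, single dose | evaluation = % inhibition of E. coli growth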
CYP2C9 activ – human CYP2C9 activators, primary screen, biochemical, luminescence | Cytochrome P450 2C9 (Homo sapiens), P11712 | recombinant CYP2C9, luciferin-H conversion; active compounds read high; factor 1 = untreated enzyme, 0 = blocked | activation factor at 5 µM | 1.4% of 96,000 active | AID 1024, 2008;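 active = activation factor of 2 or more for CYP2C9 at a 5 µM dose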;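 also: 0 = sulfaphenazole-blocked wells and 1 = vehicle-only wells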
CYP2C19 act – human CYP2C19 activators, primary screen, biochemical, luminescence; Cytochrome P450 2C19 (Homo sapiens), P33261; recombinant CYP2C19, luciferin-H EGE luminescence; active compounds read high; 0 = fully inhibited enzyme, 1 = untreated enzyme; activation factor at 5 µM; 96,000 tested, under 10 active; AID 1025, 2008;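 active = activation factor of at least 2 at 5 µM in the primary screen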;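 also: 0 = wells with 2.5 mM tranylcypromine and 1 = vehicle-only wells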
Target sequence (P33261 whole entry, looked up): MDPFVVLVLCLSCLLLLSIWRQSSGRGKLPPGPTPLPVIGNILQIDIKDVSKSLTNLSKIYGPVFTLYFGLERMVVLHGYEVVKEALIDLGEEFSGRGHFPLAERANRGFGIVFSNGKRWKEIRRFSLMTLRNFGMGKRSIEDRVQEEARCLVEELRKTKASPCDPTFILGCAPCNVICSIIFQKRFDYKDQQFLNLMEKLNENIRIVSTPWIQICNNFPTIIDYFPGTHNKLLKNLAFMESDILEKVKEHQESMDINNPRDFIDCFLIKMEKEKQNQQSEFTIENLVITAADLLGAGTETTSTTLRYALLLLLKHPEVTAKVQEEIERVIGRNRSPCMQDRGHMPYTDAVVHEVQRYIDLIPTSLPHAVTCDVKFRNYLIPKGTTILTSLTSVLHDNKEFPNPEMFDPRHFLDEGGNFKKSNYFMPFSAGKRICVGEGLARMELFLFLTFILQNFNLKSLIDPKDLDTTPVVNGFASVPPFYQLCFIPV
CYP2C9 inh – blockers of cytochrome P450 2C9 activity – biochemical, luminescence, ADME assay, primary screen; 20% of 96,000 active; P11712; inhibition, % at 5 µM; CYP2C9 Supersomes, luciferin-H conversion;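 active = blocking of liver enzyme CYP2C9 beyond about 50% at 5 µM, limit read from the data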
CYP2C19 inhib – blockers of cytochrome P450 2C19 activity – biochemical, luminescence, ADME assay, primary screen. inhibition, % at 5 µM. CYP2C19 Supersomes, luciferin-H EGE luminescence, 30 min. P33261. 21% of 96,000 active. AID 778, 2007;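 active = CYP2C19 inhibition above a set limit at 5 µM in the primary screen, cut at about 50% in these data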;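 also: plate controls were negative control wells for no effect and 2.5 mM tranylcypromine positive control for full effect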
E coli WT exp – growth inhibitors of wild-type E. coli, primary screen, strain BW25113, expanded library, OD600; OD600 absorbance; growth inhibition, % at 100 µM; 0.15% of 98,000 active;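 active = growth inhibition above about 50% at one test dose, limit read from the data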;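 also: growth measured after 20 h incubation at 37 °C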
The depositor's hits bear a star.

Results for O=C1OCC2=C1C(c1ccc(F)cc1)Sc1ccccc1N2 (stereo not given) ?
CYP2C9 activ: 0.2; CYP2C19 act: 0.2; CYP2C9 inh: 75*; CYP2C19 inhib: 77*; E coli WT exp: 1

Results for CC(C)C(NS(=O)(=O)c1cccs1)C(=O)N(C)Cc1ccccc1 (stereo not given) ?
CYP2C9 activ: 0; CYP2C19 act: 0; CYP2C9 inh: 96*; CYP2C19 inhib: 96*; E coli WT exp: 7

How did N#CC1=C(N)C(C#N)(C#N)C(c2cccnc2)C2CC(c3ccccc3)CC=C12 (stereo not given) do in these assays?
CYP2C9 activ: 0.4; CYP2C19 act: 0.8; CYP2C9 inh: 64*; CYP2C19 inhib: 20; E coli WT exp: 0

What do the screens show for `COC(CNc1cc(=O)oc2ccccc12)OC`?
CYP2C9 activ: 1; CYP2C19 act: 0.9; CYP2C9 inh: 4; CYP2C19 inhib: 13; E coli WT exp: 1

What do the screens show for `CCc1ccccc1S(=O)(=O)Cc1ccc(C(=O)NCc2ccc3c(c2)OCO3)o1`?
tolC growth inh: 15; CYP2C9 activ: 0; CYP2C19 act: 0.5; CYP2C9 inh: 95*; CYP2C19 inhib: 54*; E coli WT exp: -6

Results for C=CCn1c(=O)n(CCOC)c(=O)c2sc3ccccc3c21 ?
tolC growth inh: 16; CYP2C9 activ: 0.9; CYP2C19 act: 0.9; CYP2C9 inh: 11; CYP2C19 inhib: 11; E coli WT exp: 1

Results for CC(=O)c1ccc(NC(=O)C2CCC(C)NC2=O)cc1 (stereo not given) ?
tolC growth inh: -20; CYP2C9 activ: 1.1; CYP2C19 act: 1.1; CYP2C9 inh: -7; CYP2C19 inhib: -6; E coli WT exp: 4

How did CS(=O)(=O)N1CCN(c2c(Cl)cccc2[N+](=O)[O-])CC1 do in these assays?
CYP2C9 activ: 0.8; CYP2C19 act: 0.8; CYP2C9 inh: 15; CYP2C19 inhib: 21; E coli WT exp: 2

What do the screens show for `CCOC(=O)c1cccc(NC(=O)CN(c2ccc(C)cc2)S(=O)(=O)c2c(C)n[nH]c2C)c1`?
tolC growth inh: 32; CYP2C9 activ: 0.2; CYP2C19 act: 0.4; CYP2C9 inh: 82*; CYP2C19 inhib: 61*; E coli WT exp: -7

Results for CCn1c(SCC(=O)Nc2ccc(N(C)C)cc2)nnc1-c1cccc(C)c1 ?
tolC growth inh: 14; CYP2C9 activ: 0.1; CYP2C19 act: 0.3; CYP2C9 inh: 86*; CYP2C19 inhib: 73*; E coli WT exp: -4

What do the screens show for `COc1ccccc1NC(=O)c1cc(Sc2nncn2C)nc2ccccc12`?
tolC growth inh: 7; CYP2C9 activ: 0.2; CYP2C19 act: 0.6; CYP2C9 inh: 80*; CYP2C19 inhib: 38; E coli WT exp: 1

How did CS(=O)(=O)NCCSCc1c(F)cccc1Cl do in these assays?
tolC growth inh: -8; CYP2C9 activ: 0.8; CYP2C19 act: 0.8; CYP2C9 inh: 16; CYP2C19 inhib: 22; E coli WT exp: 6

Results for CC(C)C(C(=O)N1CCOCC1)N1C(=O)c2ccccc2C1=O (stereo not given) ?
tolC growth inh: -11; CYP2C9 activ: 0.9; CYP2C19 act: 0.9; CYP2C9 inh: 14; CYP2C19 inhib: 14; E coli WT exp: 0

What do the screens show for `Cc1nc2cc(F)ccc2n1C1CCN(S(=O)(=O)c2ccccc2)CC1`?
tolC growth inh: 29; CYP2C9 activ: 0.3; CYP2C19 act: 0.6; CYP2C9 inh: 74*; CYP2C19 inhib: 38; E coli WT exp: -4

What do the screens show for `CCCS(=O)(=O)N1CCN(S(=O)(=O)c2ccccc2)CC1`?
CYP2C9 activ: 0.4; CYP2C19 act: 0.4; CYP2C9 inh: 56*; CYP2C19 inhib: 61*; E coli WT exp: 8

What do the screens show for `Cc1cc(C)nc(SCCS(=O)(=O)Cc2ccccc2)n1`?
tolC growth inh: 1; CYP2C9 activ: 1.2; CYP2C19 act: 0.2; CYP2C9 inh: -24; CYP2C19 inhib: 83*; E coli WT exp: 4

What do the screens show for `O=C(NCc1ccccc1)c1ccc(S(=O)(=O)N2CCCC2)cc1`?
CYP2C9 activ: 0.7; CYP2C19 act: 1; CYP2C9 inh: 30; CYP2C19 inhib: 4; E coli WT exp: -2

How did CC(C)(C)c1nc(N2CCN(C(=O)c3ccco3)CC2)c2nnn(Cc3ccccc3)c2n1 do in these assays?
CYP2C9 activ: 0.8; CYP2C19 act: 1; CYP2C9 inh: 24; CYP2C19 inhib: 2; E coli WT exp: -18

How did O=C(NCCc1ccccc1)c1cccs1 do in these assays?
CYP2C9 activ: 1; CYP2C19 act: 0.5; CYP2C9 inh: 5; CYP2C19 inhib: 53*; E coli WT exp: 3

How did N#Cc1nc(-c2ccc(Cl)cc2)oc1N1CCCCC1 do in these assays?
tolC growth inh: 7; CYP2C9 activ: 0.7; CYP2C19 act: 0.8; CYP2C9 inh: 31; CYP2C19 inhib: 17; E coli WT exp: 4

What do the screens show for `COCCn1cc(C(=O)N2CCN(C)CC2)c2c3ccccc3n(C)c2c1=O`?
tolC growth inh: -9; CYP2C9 activ: 1; CYP2C19 act: 1; CYP2C9 inh: -1; CYP2C19 inhib: 0; E coli WT exp: -1

What do the screens show for `CCOC(=O)c1ccc(NC(=O)Nc2cc(C)on2)cc1`?
tolC growth inh: -3; CYP2C9 activ: 1.1; CYP2C19 act: 1.1; CYP2C9 inh: -8; CYP2C19 inhib: -6; E coli WT exp: 3

Results for C=CCOc1ccc(C(=O)N(Cc2ccc(N(C)C)cc2)C2CCS(=O)(=O)C2)cc1 (stereo not given) ?
tolC growth inh: -4; CYP2C9 activ: 0.9; CYP2C19 act: 1; CYP2C9 inh: 15; CYP2C19 inhib: 2; E coli WT exp: -1

How did O=C(Nc1nc2c(s1)CCCC2)c1ccc(Br)s1 do in these assays?
tolC growth inh: 49; CYP2C9 activ: 0.6; CYP2C19 act: 0.9; CYP2C9 inh: 38; CYP2C19 inhib: 6; E coli WT exp: -8

How did CCOc1ccc(NC(=O)CC2C(=O)N(c3ccccc3)C(=S)N2Cc2ccccn2)cc1 (stereo not given) do in these assays?
CYP2C9 activ: 1; CYP2C19 act: 0.5; CYP2C9 inh: 4; CYP2C19 inhib: 47; E coli WT exp: 9

Results for COC(=O)c1ccccc1NC(=O)CN1C(=O)C2CCCN2c2ncc(Cl)cc21 (stereo not given) ?
tolC growth inh: 15; CYP2C9 activ: 0.3; CYP2C19 act: 0.5; CYP2C9 inh: 67*; CYP2C19 inhib: 48; E coli WT exp: -4

Results for CCOC(=O)C1(O)CSc2nc3sc(C(=O)O)c(C)c3c(=O)n21 (stereo not given) ?
tolC growth inh: -8; CYP2C9 activ: 1.1; CYP2C19 act: 1.2; CYP2C9 inh: -15; CYP2C19 inhib: -18; E coli WT exp: -7

Results for Cc1ccc(S(=O)(=O)Nc2ccc(NC(=O)CN3CCCCC3)c(Cl)c2)cc1 ?
CYP2C9 activ: 0; CYP2C19 act: 0.3; CYP2C9 inh: 100*; CYP2C19 inhib: 71*; E coli WT exp: 10

Results for COc1cc(-c2ccc(NC(=O)CN3CCCCC3)c(OC)c2)ccc1NC(=O)CN1CCCCC1 ?
tolC growth inh: 3

How did O=C(Cn1c(=O)oc2ccccc21)c1ccccc1 do in these assays?
tolC growth inh: 3; CYP2C9 activ: 0.7; CYP2C19 act: 0.1; CYP2C9 inh: 25; CYP2C19 inhib: 93*; E coli WT exp: 3
